Source: ChEMBL document CHEMBL1139875, “Discovery of 4-aminobutyric acid derivatives possessing anticonvulsant and antinociceptive activities: a hybrid pharmacophore approach” (2007)
The source made the active and inactive calls. No cut-off for these calls is given here.

Tests used:
Mus musculus [1] = test: Anticonvulsant activity in Swiss Albino mouse at 300 mg/kg, ip after 0.5 hr by MES test; format: functional, organism-based; set-up: dose 300 mg/kg
Procedure, shortened: (§1)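 Mice (Swiss, 20-25 g) given i.p. doses of 30, 100 and 300 mg/kg under ADD program protocols, three per group, examined at 0.5 and 4 h in MES, scPTZ, scSTY or scPIC seizure tests. Value is the minimum dose protecting half or more of the mice.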

Mus musculus [2] = test: Anticonvulsant activity in Swiss Albino mouse at 300 mg/kg, ip after 4 hrs by MES test; format: functional, organism-based; set-up: dose 300 mg/kg; procedure, shortened: as §1
Mus musculus [3] = test: Anticonvulsant activity in Swiss Albino mouse at 300 mg/kg, ip after 0.5 hr by scPTZ test; format: functional, organism-based; set-up: dose 300 mg/kg; procedure, shortened: as §1
Mus musculus [4] = test: Anticonvulsant activity in Swiss Albino mouse at 300 mg/kg, ip after 0.5 hr by scSTY test; format: functional, organism-based; set-up: dose 300 mg/kg; procedure, shortened: as §1
Mus musculus [5] = test: Anticonvulsant activity in Swiss Albino mouse at 300 mg/kg, ip after 4 hrs by scSTY test; format: functional, organism-based; set-up: dose 300 mg/kg; procedure, shortened: as §1
Mus musculus [6] = test: Anticonvulsant activity in Swiss Albino mouse at 100 mg/kg, ip after 0.5 hr by scPIC test; format: functional, organism-based; set-up: dose 100 mg/kg; procedure, shortened: as §1
Mus musculus [7] = test: Anticonvulsant activity in Swiss Albino mouse at 100 mg/kg, ip after 4 hrs by scPIC test; format: functional, organism-based; set-up: dose 100 mg/kg; procedure, shortened: as §1
Mus musculus [8] = test: Neurotoxicity in Swiss Albino mouse at 300 mg/kg, ip after 0.5 hr by rotarod test; format: functional, organism-based; set-up: dose 300 mg/kg
Procedure, shortened: (§2)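 Swiss mice (20-25 g) are trained on an accelerating rotorod (10 rpm, 3.2 cm rod), then injected i.p. at 30, 100 or 300 mg/kg, with three per group. Neurotoxicity means failure to keep equilibrium for at least 1 min in each of three trials, checked at 0.5 and 4 h. The value reported is the minimum dose affecting half or more of the mice.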

Mus musculus [9] = test: Neurotoxicity in Swiss Albino mouse at 300 mg/kg, ip after 4 hrs by rotarod test; format: functional, organism-based; set-up: dose 300 mg/kg; procedure, shortened: as §2
Mus musculus [10] = test: Analgesic activity in Swiss Albino mouse assessed as number of acetic acid-induced writhing per 30 min after 100 mg/kg, ip; format: functional; conditions: route intraperitoneal
Procedure, shortened: (§3)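 Mice in groups of six dosed i.p. at 100 mg/kg, controls receiving 30% v/v PEG 400 in water. Writhing induced by i.p. 0.1 mL of 3% v/v acetic acid 1 h after drug. Writhes (abdominal stretch with at least one hind limb extended) counted over 30 min; % inhibition calculated. Mean ± SEM, Student's t test.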

Mus musculus [11] = test: Analgesic activity in Swiss Albino mouse assessed as inhibition of acetic acid-induced writhing responses at 100 mg/kg, ip; format: functional; conditions: route intraperitoneal; procedure, shortened: as §3
Rattus norvegicus [12] = test: Anti-dynamic allodynia effect in Sprague-Dawley rat SNL model assessed as latency to paw withdrawal 100 mg/kg, ip after 0.5 hr; format: functional; conditions: route intraperitoneal
Procedure, shortened: (§4)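 Left L5 spinal nerve ligation rats, tested preoperatively and 9 days postoperatively, then given 100 mg/kg i.p. (vehicle 30% v/v PEG 400 in water). After 10 min acclimatization, plantar surface of affected paw stroked mildly with a cotton-bud; paw lift response recorded. n = 4; retested 0.5-2.5 h post-dose.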

Rattus norvegicus [13] = test: Anti-dynamic allodynia effect in Sprague-Dawley rat SNL model assessed as latency to paw withdrawal 100 mg/kg, ip after 1 hr; format: functional; conditions: route intraperitoneal; procedure, shortened: as §4
Rattus norvegicus [14] = test: Anti-dynamic allodynia effect in Sprague-Dawley rat SNL model assessed as latency to paw withdrawal 100 mg/kg, ip after 1.5 hrs; format: functional; conditions: route intraperitoneal; procedure, shortened: as §4
Rattus norvegicus [15] = test: Anti-dynamic allodynia effect in Sprague-Dawley rat SNL model assessed as latency to paw withdrawal 100 mg/kg, ip after 2 hrs; format: functional; conditions: route intraperitoneal; procedure, shortened: as §4
Rattus norvegicus [16] = test: Anti-dynamic allodynia effect in Sprague-Dawley rat SNL model assessed as latency to paw withdrawal 100 mg/kg, ip after 2.5 hrs; format: functional; conditions: route intraperitoneal; procedure, shortened: as §4
Rattus norvegicus [17] = test: Antihyperalgesic effects in Sprague-Dawley rat CCI model assessed as duration of paw withdrawal at 100 mg/kg, ip after 0.5 hr; format: functional; conditions: route intraperitoneal
Rattus norvegicus [18] = test: Antihyperalgesic effects in Sprague-Dawley rat CCI model assessed as duration of paw withdrawal at 100 mg/kg, ip after 1 hr; format: functional; conditions: route intraperitoneal
Rattus norvegicus [19] = test: Antihyperalgesic effects in Sprague-Dawley rat CCI model assessed as duration of paw withdrawal at 100 mg/kg, ip after 1.5 hrs; format: functional; conditions: route intraperitoneal
Rattus norvegicus [20] = test: Antihyperalgesic effects in Sprague-Dawley rat CCI model assessed as duration of paw withdrawal at 100 mg/kg, ip after 2 hrs; format: functional; conditions: route intraperitoneal
Rattus norvegicus [21] = test: Antihyperalgesic effects in Sprague-Dawley rat CCI model assessed as duration of paw withdrawal at 100 mg/kg, ip after 2.5 hrs; format: functional; conditions: route intraperitoneal
Rattus norvegicus [22] = test: Effect on spontaneous pain in Sprague-Dawley rat SNL model assessed as duration of paw withdrawal at 100 mg/kg, ip after 0.5 hr; format: functional; conditions: route intraperitoneal
Procedure, shortened: (§5)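 Rats underwent left L5 spinal nerve ligation (Kim and Chung) under i.p. pentobarbital (65 mg/kg). Spontaneous pain is recorded for 5 min after 10 min acclimatization, as cumulative duration the ipsilateral paw is lifted, excluding locomotor lifts. Dosing is 100 mg/kg i.p. in 30% v/v PEG 400/water, with testing at 0.5–2.5 h. Four rats, mean ± SEM versus predrug, one-way ANOVA with Bonferroni.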

Rattus norvegicus [23] = test: Effect on spontaneous pain in Sprague-Dawley rat SNL model assessed as duration of paw withdrawal at 100 mg/kg, ip after 1 hr; format: functional; conditions: route intraperitoneal; procedure, shortened: as §5
Rattus norvegicus [24] = test: Effect on spontaneous pain in Sprague-Dawley rat SNL model assessed as duration of paw withdrawal at 100 mg/kg, ip after 1.5 hrs; format: functional; conditions: route intraperitoneal; procedure, shortened: as §5
Rattus norvegicus [25] = test: Effect on spontaneous pain in Sprague-Dawley rat SNL model assessed as duration of paw withdrawal at 100 mg/kg, ip after 2 hrs; format: functional; conditions: route intraperitoneal; procedure, shortened: as §5
Rattus norvegicus [26] = test: Effect on spontaneous pain in Sprague-Dawley rat SNL model assessed as duration of paw withdrawal at 100 mg/kg, ip after 2.5 hrs; format: functional; conditions: route intraperitoneal; procedure, shortened: as §5
Rattus norvegicus [27] = test: Antihyperalgesic effects in Sprague-Dawley rat SNL model assessed as duration of paw withdrawal at 100 mg/kg, ip after 0.5 hr, ip; format: functional; conditions: route intraperitoneal
Procedure, shortened: (§6)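 L5 SNL rats (n = 4), dosed 100 mg/kg i.p. (vehicle 30% v/v PEG 400 in water). Pin-prick to midplantar ipsilateral left hindpaw; withdrawal duration, mean of three responses; ≥2 s defined abnormal. Mean ± SEM; one-way ANOVA with Bonferroni versus predrug.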

Rattus norvegicus [28] = test: Antihyperalgesic effects in Sprague-Dawley rat SNL model assessed as duration of paw withdrawal at 100 mg/kg, ip after 1 hr, ip; format: functional; conditions: route intraperitoneal; procedure, shortened: as §6
Rattus norvegicus [29] = test: Antihyperalgesic effects in Sprague-Dawley rat SNL model assessed as duration of paw withdrawal at 100 mg/kg, ip after 1.5 hrs, ip; format: functional; conditions: route intraperitoneal; procedure, shortened: as §6
Rattus norvegicus [30] = test: Antihyperalgesic effects in Sprague-Dawley rat SNL model assessed as duration of paw withdrawal at 100 mg/kg, ip after 2 hrs, ip; format: functional; conditions: route intraperitoneal; procedure, shortened: as §6
Rattus norvegicus [31] = test: Antihyperalgesic effects in Sprague-Dawley rat SNL model assessed as duration of paw withdrawal at 100 mg/kg, ip after 2.5 hrs, ip; format: functional; conditions: route intraperitoneal; procedure, shortened: as §6
Rattus norvegicus [32] = organism: Rattus norvegicus; test: Anti-dynamic allodynic effect in Sprague-Dawley rat CCI model assessed as latency to paw withdrawal after 0.5 hr; format: functional
Procedure, shortened: (§7)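 Rats with sciatic nerve chronic constriction injury (pentobarbital 65 mg/kg i.p. anaesthesia), baseline and day 9 testing, then drug per randomization table. After 10 min acclimatization, affected plantar surface stroked mildly with a cotton-bud; paw lift recorded. n = 4; retested 0.5-2.5 h post-dose.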

Rattus norvegicus [33] = organism: Rattus norvegicus; test: Anti-dynamic allodynic effect in Sprague-Dawley rat CCI model assessed as latency to paw withdrawal after 1 hr; format: functional; procedure, shortened: as §7
Rattus norvegicus [34] = organism: Rattus norvegicus; test: Anti-dynamic allodynic effect in Sprague-Dawley rat CCI model assessed as latency to paw withdrawal after 1.5 hr; format: functional; procedure, shortened: as §7
Rattus norvegicus [35] = organism: Rattus norvegicus; test: Anti-dynamic allodynic effect in Sprague-Dawley rat CCI model assessed as latency to paw withdrawal after 2 hr; format: functional; procedure, shortened: as §7
Rattus norvegicus [36] = organism: Rattus norvegicus; test: Anti-dynamic allodynic effect in Sprague-Dawley rat CCI model assessed as latency to paw withdrawal after 2.5 hr; format: functional; procedure, shortened: as §7

Structure (SMILES): O=C(O)CCCNC(=O)N/N=C/c1ccc(Cl)cc1
- Activity (Mus musculus [1]): inactive
- Activity (Mus musculus [2]): inactive
- Activity (Mus musculus [3]): inactive
- Activity (Mus musculus [4]): Active
- Activity (Mus musculus [5]): Active
- Activity (Mus musculus [6]): Active
- Activity (Mus musculus [7]): Active
- Activity (Mus musculus [8]): inactive
- Activity (Mus musculus [9]): inactive
- Activity (Mus musculus [10]): 59.3
- inhibition in vivo at 100 mg/kg (Mus musculus [11]): 68%
- Activity (Rattus norvegicus [12]): 4.5 s
- Activity (Rattus norvegicus [13]): 4.2 s
- Activity (Rattus norvegicus [14]): 11.3 s
- Activity (Rattus norvegicus [15]): 0.8 s
- Activity (Rattus norvegicus [16]): 0.35 s
- Activity (Rattus norvegicus [17]): 7.9 s
- Activity (Rattus norvegicus [18]): 7.8 s
- Activity (Rattus norvegicus [19]): 4.4 s
- Activity (Rattus norvegicus [20]): 4.2 s
- Activity (Rattus norvegicus [21]): 7.2 s
- Activity (Rattus norvegicus [22]): 33.1 s
- Activity (Rattus norvegicus [23]): 14 s
- Activity (Rattus norvegicus [24]): 12.7 s
- Activity (Rattus norvegicus [25]): 11.2 s
- Activity (Rattus norvegicus [26]): 15.9 s
- Activity (Rattus norvegicus [27]): 24.6 s
- Activity (Rattus norvegicus [28]): 17.3 s
- Activity (Rattus norvegicus [29]): 12.3 s
- Activity (Rattus norvegicus [30]): 5.6 s
- Activity (Rattus norvegicus [31]): 17.9 s
- Activity (Rattus norvegicus [32]): 14.9 s
- Activity (Rattus norvegicus [33]): 3.5 s
- Activity (Rattus norvegicus [34]): 1.1 s
- Activity (Rattus norvegicus [35]): 14.5 s
- Activity (Rattus norvegicus [36]): 13 s
